Screening data deposited in PubChem by several laboratories.
bCat nuc transl – modulators of beta-catenin nuclear translocation; HeLa beta-catenin nuclear translocation, immunofluorescence imaging; nuclear translocation activity, % at 5 µM; actives 0.3% (n = 190,000); AID 1665;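 active = nuclear translocation activity above 50% at 5 µM, with a well cell count of 50 or more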;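 note: per-cell ratio of nuclear to cytoplasmic median beta-catenin stain intensity; plate controls were DMSO negative control for no effect and GSK-3 inhibitor IX positive control for full effect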
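Test system: human HeLa cells, endogenous beta-catenin. Times: 24 h compound exposure, 37°C. Measured by: beta-catenin immunofluorescence imaging with DAPI.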
KCC2 mod – modulates chloride dependent transport by human KCC2. Q9H2X9. KCC2 cells, thallium flux FluoZin-2 fluorescence. B-score of Tl+ flux slope (higher = more flux/activation; lower = inhibition) at 10 µM. actives 2.2% (n = 190,000);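 active = thallium flux slope and its plate-corrected score both differing from the plate sample mean at a set confidence after two filtering rounds, in either direction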;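 note: slope of fluorescence scaled to starting intensity during 10 to 20 s after thallium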
Target sequence (Q9H2X9 whole entry, looked up): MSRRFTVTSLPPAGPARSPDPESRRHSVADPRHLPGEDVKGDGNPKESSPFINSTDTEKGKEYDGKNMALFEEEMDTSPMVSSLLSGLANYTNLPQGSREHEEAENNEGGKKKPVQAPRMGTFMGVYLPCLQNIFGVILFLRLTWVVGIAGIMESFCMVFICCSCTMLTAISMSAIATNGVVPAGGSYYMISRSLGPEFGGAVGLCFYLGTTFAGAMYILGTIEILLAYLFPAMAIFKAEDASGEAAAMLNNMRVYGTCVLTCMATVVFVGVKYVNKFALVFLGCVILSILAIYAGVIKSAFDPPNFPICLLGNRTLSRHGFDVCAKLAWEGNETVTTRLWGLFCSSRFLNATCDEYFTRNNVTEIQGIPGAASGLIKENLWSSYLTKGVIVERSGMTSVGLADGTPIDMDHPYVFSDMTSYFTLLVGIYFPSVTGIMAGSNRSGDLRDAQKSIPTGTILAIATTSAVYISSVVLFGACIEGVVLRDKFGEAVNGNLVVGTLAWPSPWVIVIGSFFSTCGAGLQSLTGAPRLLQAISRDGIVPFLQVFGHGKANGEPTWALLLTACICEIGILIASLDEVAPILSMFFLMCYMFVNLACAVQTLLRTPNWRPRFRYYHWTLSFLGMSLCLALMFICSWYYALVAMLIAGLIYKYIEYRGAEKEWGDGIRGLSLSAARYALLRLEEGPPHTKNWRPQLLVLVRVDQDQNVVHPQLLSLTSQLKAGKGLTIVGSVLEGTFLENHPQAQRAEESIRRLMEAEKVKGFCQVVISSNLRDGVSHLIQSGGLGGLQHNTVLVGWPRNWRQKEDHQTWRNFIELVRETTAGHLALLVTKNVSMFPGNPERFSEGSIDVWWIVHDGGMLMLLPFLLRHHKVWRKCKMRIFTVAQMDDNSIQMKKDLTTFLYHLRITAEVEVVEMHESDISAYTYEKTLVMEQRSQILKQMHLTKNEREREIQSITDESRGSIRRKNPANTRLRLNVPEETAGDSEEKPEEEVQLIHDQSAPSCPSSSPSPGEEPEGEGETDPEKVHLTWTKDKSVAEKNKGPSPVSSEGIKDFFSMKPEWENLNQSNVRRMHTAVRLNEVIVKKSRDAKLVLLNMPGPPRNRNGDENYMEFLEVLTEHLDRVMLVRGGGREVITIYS
WT yeast gro inh – growth inhibition of WT yeast, mitochondrial fusion screen | inhibition, % at 10 µM | actives 2.1% (n = 190,000) | mitochondrial fusion phenotypic screen, WT strain; in the data active = inhibition above about 58%; tested in S. cerevisiae
MT stabilizer – microtubule stabilization, imaging screen; HeLa tubulin immunostaining HCS, 24 h; share of cells brighter than vehicle mean+2SD; % tubulin-high responders, % at 10 µM; AID 2205; actives 0.83% (n = 200,000);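 active = plate Z-score above 3 for both tubulin-high and condensed-nucleus cell shares, with cell loss under 80%, at 10 µM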;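 note: anti alpha tubulin signal scored within the nucleus-defined area of each cell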
Pf gamet viab – kills late stage P. falciparum gametocytes. P. falciparum stage V gametocytes, ATP luminescence, 24 h. inhibition, % at 10.9 µM. actives 0.065% (n = 150,000);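 active = inhibition above the mean plus 3 SD of compounds within the control limits, set per campaign, cut at about 38% in these data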;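 note: 0% = DMSO wells and 100% = medium only without gametocytes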
The depositor's hits bear a star; . = no result given. Rows were chosen to be rich in hits. Some 4% of all compounds tested hit in one or more screens of this group.

SMILES	bCat nuc transl	KCC2 mod	WT yeast gro inh	MT stabilizer	Pf gamet viab
N#Cc1nccnc1S(=O)(=O)c1cccs1	-1.9	.	.	.	-8.9
Cc1c(CCOC(=O)C23CC4CC(CC(C4)C2)C3)sc[n+]1CC#N	-1.1	-0.344	-5.7	2.4	-6.1
COc1ccc(-c2c(-c3cc(OC)cc(OC)c3)n(C)c3ccc(-c4ccc(S(N)(=O)=O)cc4)cc23)cc1	.	.	.	.	-5.9
Cc1ccc(/C=N/NC(=O)CCn2nc(C)cc2C)c(C)c1	40.9	-0.222	2.2	27.2*	.
COc1ccc(OC)c(C2=NOC(C(=O)NCc3cccs3)C2)c1 (stereo unspecified)	-0.7	0.428	-12.4	23.1*	-14.4
COc1cccc(Nc2nc(-c3ccc4c(c3)OCCO4)cs2)c1	5.4	.	48.2	33.5*	7.5
CCCn1c(CN(Cc2ccccc2)Cc2ccccc2)nc2c1c(=O)n(C)c(=O)n2C	-3.3	-1.28	77.2*	2.7	.
Cc1cc(C)cc(OCC(=O)OCC(=O)c2ccc3c(c2)NC(=O)CO3)c1	.	0.184	70.4*	1.4	.
Brc1ccc(-c2nnc(-c3ccccc3)c(N3CCSCC3)n2)cc1	-2.7	.	63.3*	1.7	15.1
Cc1ccc(-c2noc(-c3ccno3)n2)cc1	-5.8	1.41	.	.	1.8
COc1ccc(C(=O)/C=C2/c3ccccc3CC(C)(C)N2C)cc1	.	.	13.0	27.5*	.
Cc1ccc(NC(=O)CSCc2ccc(F)cc2)cc1	-1.4	-0.758	-20.9	1.5	-10.4
O=C(NCCCc1ccccc1)C1CC(=O)N(c2ccc3c(c2)OCCO3)C1 (stereo unspecified)	-1.0	-2.01	-4.3	1.3	-18.8
CCn1c(=O)c([N+](=O)[O-])c(Cl)c2ccccc21	0.3	-2.44	62.1*	1.4	.
CCOc1ccc(C(=O)c2ccc(OCC)c(N)c2)cc1N	5.2	0.532	-0.8	53.0*	-34.8
Cn1cc(SCC(=O)N2CCOCC2)c2ccccc21	0.9	-0.794	0.0	2.6	.
COCC(=O)N(C)c1nnc(-c2cnccn2)s1	-2.4	0.303	2.4	2.7	.
CCc1c(C)sc(NC(=S)N2CC(C)OC(C)C2)c1C(=O)OC (stereo unspecified)	2.4	2.82	64.5*	3.4	3.0
COc1cccc2cc(C(=O)N3CCc4ccccc43)c(=O)oc12	-0.1	.	83.2*	1.9	.
CCOc1ccc(-c2n[nH]c(C)c2-c2ccccc2OC)c(O)c1	3.4	.	10.9	26.9*	.
COc1ccc(O)c(/C=N/n2c(-c3ccco3)csc2=Nc2cccnc2)c1	-0.7	-0.0247	23.8	4.0	53.0*
O=C1CCN(S(=O)(=O)c2ccccc2)CCN1CCOCc1ccc(F)cc1	70.0*	-0.127	.	.	-6.9
Cc1cc(C)c(NC(=O)c2cc(C(=O)O)ccc2C(=O)O)c([N+](=O)[O-])c1	0.6	.	2.7	5.2	16.0
O=C(COc1ccc(Cl)cc1Cl)OCC(=O)N1CCCc2ccccc21	-2.2	0.0016	52.3	4.3	1.1
CCCCCC(=O)Nc1ccc(S(=O)(=O)Nc2nccc(C)n2)cc1	-1.2	0.506	4.9	2.2	-1.9
SMILES	bCat nuc transl	KCC2 mod	WT yeast gro inh	MT stabilizer	Pf gamet viab
O=c1c2c(nc3c(-c4ccccc4)c[nH]n13)CCCC2	.	2.76*	1.1	1.4	.
On1c2c(c3c4nonc4ccc31)CCCC2	.	-1.08	73.9*	4.8	.
O=C1CC(N(CCc2ccccc2)C(=S)Nc2ccccc2)C(=O)N1c1ccccc1 (stereo unspecified)	-5.2	0.544	70.8*	1.6	8.7
O=S(=O)(c1ccc(F)cc1)N1CCn2c(nc3ccccc32)C1	.	.	7.3	4.7	.
S=C(NCc1ccco1)Nc1ccc(Cl)c(Cl)c1	-2.3	-2.05	-2.4	1.5	-4.7
COc1ccc(C2CC(c3cccs3)=NN2C(=O)c2ccc(Br)o2)cc1 (stereo unspecified)	-1.0	1.1	63.9*	2.7	11.3
COCCCn1c(C)csc1=Nc1cccnc1	-0.4	0.226	-7.3	2.5	-11.0
COc1cccc(N=Nc2c(N)[nH]n3c(=O)cc(-c4ccccc4)nc23)c1	1.3	1.6	9.4	2.2	-25.6
CCOC(=O)CSc1c(-c2cccs2)[nH]c2ccccc12	-0.3	-1.15	64.1*	2.1	4.1
CCc1ccc2[nH]c(C(=O)Nc3ccc4c(c3)OCO4)cc2c1	0.0	-1.14	.	.	4.4
S=C1NC2(CCCCC2)Cc2ccccc21	-0.7	0.966	68.6*	2.5	-2.0
O=C(Cc1ccc2c(c1)OCCO2)N1CCN(c2ccccc2)CC1	-1.9	-0.205	-4.6	2.8	-4.7
CCOC(=O)c1c(NC(=O)CN2CCN(C(=O)c3ccco3)CC2)sc2c1CCCC2	-1.6	-1.32	65.6*	3.6	9.7
Cc1cccc2sc(NC(=O)Cn3cccc3)nc12	0.5	11.5*	14.2	8.0	.
CC1=Nc2ccccc2/C1=C/c1sc(=S)n(-c2cccc(C(=O)O)c2)c1O	-5.5	-3.91*	7.0	5.0	7.1
Cc1cc(C)c2nc(SCC(=O)NCC3CCCO3)c(C#N)cc2c1 (stereo unspecified)	-0.1	.	-2.3	1.9	.
Cc1ccc(NC(=S)NNC(=O)CSc2nc3ccccc3c(=O)n2-c2ccc(C)cc2)cc1	1.1	-0.927	3.6	2.0	-17.8
CCOC(=O)CSC1=C(C#N)C(c2ccc3c(c2)OCO3)CC(=O)N1 (stereo unspecified)	-0.9	.	4.8	49.4*	.
CCC(Sc1nc(N)c(NC(=O)c2ccc(OC)cc2)c(=O)[nH]1)C(=O)O (stereo unspecified)	0.7	0.168	-15.0	2.8	5.3
CC(=O)Nc1nonc1NC(=O)c1ccc(C(C)(C)C)cc1	-0.6	-0.00472	-13.4	2.5	17.5
COc1ccc(C(N)=O)cc1NC(=O)c1cccc(F)c1	.	1.73	64.7*	1.7	.
COc1ccc(COc2cc(-c3cccc(OC)c3)nc3ccc(NC(=O)c4ccc(N(C)C)cc4)cc23)cc1	.	0.905	8.9	19.8*	.
COc1ccc(S(=O)(=O)Nc2nnc(Cc3ccc(OC)c(OC)c3)s2)cc1	-0.5	-0.0453	7.2	2.2	-1.5
O=C(Nc1nc(-c2cccs2)cs1)c1ccco1	-1.1	-0.787	10.2	2.8	.
O=C(CCc1nnc(-c2ccc3c(c2)OCO3)o1)NC(c1ccccn1)C(F)(F)F (stereo unspecified)	-0.4	-0.509	-11.2	2.5	6.6
SMILES	bCat nuc transl	KCC2 mod	WT yeast gro inh	MT stabilizer	Pf gamet viab
O=C(NC(=S)N(CCc1ccccc1)CCc1ccccc1)c1ccco1	0.5	44.5*	62.2	3.7	7.7
O=[N+]([O-])c1ccc(S(=O)(=O)N2CCN=C2SCc2cccnc2)cc1	-1.0	0.00296	-1.6	2.6	-2.0
CCOC(=O)/C(=C/c1c2ccccc2cc2ccccc12)NC(=O)c1ccccc1	-0.2	.	60.4*	1.0	.
CCOc1ccc(NS(=O)(=O)c2ccc(NC(=S)NC(=O)CC(C)C)cc2)cc1	-3.3	0.0249	79.5*	3.0	-39.3
O=C(Nc1nnc(-c2ccccc2)o1)C1CCCCC1	-0.1	.	-12.1	1.4	.
CCOC(=O)[C@H]1[C@H]2COc3cc(OC)ccc3[C@@H]2N2C(=O)CN(Cc3ccc(OC)cc3)C(=O)[C@@]12C	.	.	.	.	5.5
COC(=O)Nc1nc2ccc(C(=O)c3ccc(F)cc3)cc2[nH]1	65.5*	-0.444	11.8	.	.
